# Bioassay records: PubChem, several laboratories
# Sampled rows, rich in hits. Any-hit rate of the full collection: about 4.9%.
# STAT1 act-1: STAT1 signaling activation; AID 932; NIH 3T3 STAT1-luciferase reporter, IFN-gamma, luminescence; 100% = IFN-gamma alone, no compound; activation (% of control), % at 5.5 µM; actives 2.6% (n = 200,000);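 active = activation above the screen-wide mean activation plus 3 SD, cut at about 130% in these data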
# STAT3 act-1: activators of IL-6 induced STAT3 signaling; actives 0.91% (n = 190,000); activation (% of control), % at 5.6 µM; U3A cells, IL-6 STAT3-luciferase reporter, luminescence; 100% = signal with IL-6 EC80 alone;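 active = activation above the screen-wide mean of compound activation plus 3 SD, cut at about 130% in these data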
#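 System – human U3A cells carrying STAT3-luciferase construct · Probe or stimulus – Interleukin-6, 33 ng/mL · Schedule – compound 1 h, then IL-6 6 h at 37 °C · Signal – luminescence from STAT3-driven luciferase reporter · Evaluation – percent of IL-6-only median luminescence · Benchmarks – IL-6-only high control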
# APP 5'UTR act: activates APP 5'UTR luciferase reporter; actives 1% (n = 190,000); activation, % at 2 µM; SH-SY5Y APP 5'UTR luciferase reporter, luminescence; zero percent = DMSO vehicle wells;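 active = activation above a set limit, based on mean plus 3 SD of controls, cut at about 140% in these data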
# STAT3 inh-1: reduces IL-6 driven STAT3 reporter signal | U3A cells, IL-6 STAT3-luciferase reporter, luminescence; host cell line lacks STAT1 | inhibition, % at 5.5 µM | actives 0.89% (n = 190,000) | AID 862;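 active = inhibition above the mean inhibition across all screened compounds plus 3 SD, cut at about 44% in these data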
# NF-kB expr up: NF-kB expression increase, human neuronal cells. NF-kB reporter expression; active compounds read high. fold change at 12.5 µM. actives 1.6% (n = 190,000). AID 1239; in the data active = fold change above about 3.3
# STAT1 inh: STAT1 signaling inhibition; inhibition, % at 5.5 µM; actives 0.35% (n = 200,000); NIH 3T3 STAT1-luciferase reporter, IFN-gamma, luminescence;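 active = inhibition above a set limit, the mean inhibition across all tested compounds plus 3 SD, cut at about 34% in these data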
# STAT3 inh-2: confirmation of STAT3 signaling inhibitors; AID 1265; U3A cells, IL-6 STAT3 luciferase reporter, luminescence; cell line lacks STAT1; inhibition, % at 5.7 µM; actives 45% (n = 1,200); shares compounds with STAT3 inh-1;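 active = inhibition above the hit cutoff computed for the primary STAT3 screen, cut at about 44% in these data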
# NFkB inh STAT3ct: counter-screen for STAT3 inhibitors: NF-kappaB inhibition; shares compounds with STAT3 inh-1; HEK293T NF-kB luciferase reporter, TNF-alpha induced; inhibition, % at 5.7 µM; actives 36% (n = 1,200); AID 1308;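 active = inhibition above the mean of solvent-only control wells plus 3 SD, cutoff set per campaign, cut at about 13% in these data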
# STAT1 inh 2: counter-screen for STAT3 inhibitors: STAT1 inhibition. shares compounds with STAT3 inh-1. NIH 3T3 STAT1-luciferase reporter, IFN-gamma induced, luminescence. inhibition, % at 5.7 µM. actives 27% (n = 1,200);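 active = inhibition above the mean plus 3 SD of solvent-only control wells, limit set per screening run, cut at about 16% in these data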
# STAT3 act-2: confirmation of STAT3 signaling activators; shares compounds with STAT3 act-1; U3A STAT3-luciferase reporter, IL-6 potentiation, luminescence; U3A cells lack STAT1; 100 means same as IL-6 alone; potentiation (% of control), % at 5.7 µM; actives 64% (n = 1,200); AID 1267;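 active = percent activation of the STAT3 luciferase reporter above a set limit taken from the earlier primary screen, cut at about 130% in these data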
# NFkB act 2: activates NF-kappaB, counter-screen to STAT3 activators | shares compounds with STAT3 act-1 | human cells, NF-kappaB reporter activation | activation (% of control), % at 5.7 µM | actives 11% (n = 1,200); in the data active = activation above about 120%;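 also: reporter induced by TNF-alpha stimulation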
# STAT1 act-2: activates STAT1, counter-screen to STAT3 activators | shares compounds with STAT3 act-1 | NIH 3T3 STAT1-luciferase reporter, IFN-gamma, luminescence | activation (% of control), % at 5.7 µM | actives 13% (n = 1,200) | AID 1318;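 active = activation above the solvent-only control well mean plus 3 SD, set per screening run, cut at about 120% in these data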
# STAT1 activ conf: STAT1 activation, confirmation assay. shares compounds with STAT1 act-1. NIH 3T3 STAT1-luciferase reporter, IFN-gamma potentiation, luminescence; 100% = IFN-gamma EC80 alone, no compound. activation (% of control), % at 5.7 µM. actives 97% (n = 1,200). AID 1262;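 active = activation above a set limit carried over from the earlier primary STAT1 screen, cut at about 140% in these data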
# NFkB act STAT1ct: activates NF-kappaB, counter-screen to STAT1 activators. shares compounds with STAT1 act-1. HEK293T NF-kB luciferase reporter, TNF-alpha stimulated, luminescence; 100% = TNF-alpha with vehicle only. activation (% of control), % at 5.7 µM. actives 43% (n = 1,200). AID 1306;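 active = activation above the mean of solvent-only control wells plus 3 SD, set per campaign, cut at about 130% in these data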;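 also: TNF-alpha given at a submaximal dose yielding about 80% of full reporter signal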
# STAT3 act STAT1c: human STAT3 activation in STAT1 activator counter-screen; shares compounds with STAT1 act-1; U3A cells STAT3-luciferase reporter, IL-6, luminescence; cells lack STAT1; 100 = IL-6 alone, no compound effect; activation (% of control), % at 5.7 µM; actives 46% (n = 1,200);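 active = activation above the solvent-only control well mean plus 3 SD, set per plate batch, cut at about 110% in these data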;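 also: higher means more STAT3 reporter activation so hits are non-selective activators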
# Hits are given with their value; i = inactive; nt = no result shown.
SMILES,STAT1 act-1,STAT3 act-1,APP 5'UTR act,STAT3 inh-1,NF-kB expr up,STAT1 inh,STAT3 act-2,NFkB act 2,STAT1 act-2,others
CCNc1nc(NC(C)(C)C)nc(SC(C(C)=O)C(C)=O)n1,i,141,i,i,i,i,i,i,i,
COC(=O)c1cccc(NC(=O)CCCOc2cccc(C)c2)c1,i,136,i,i,i,i,i,i,i,
Cc1ccc(CC(=O)Nc2nc3c(s2)CCCC3)cc1,i,141,i,i,3.4,i,137,i,i,
Cc1ccc2nc(SCC(=O)Nc3cc([N+](=O)[O-])ccc3F)[nH]c2c1,i,139,i,i,i,i,139,i,i,
O=C(CSc1nc(-c2ccco2)cc(C(F)(F)F)n1)NCCN1CCOCC1,i,i,i,i,i,i,nt,nt,nt,
NNc1ncnc2sc3c(c12)CCC3,i,139,i,i,i,i,137,i,i,
COCC(C)NCc1ccc(OC)c(Br)c1 (configuration not stated),i,i,i,i,i,i,nt,nt,nt,
Cc1nc(Nc2ccc3c(c2)OCCO3)c2oc3ccccc3c2n1,i,i,i,i,i,i,nt,nt,nt,
COc1ccc(C(=O)N(NC(=O)Oc2ccccc2)C(C)(C)C)cc1,i,i,i,i,i,i,nt,nt,nt,
Cc1ccc(Oc2ncccc2C(=O)NC2CCSC2=O)cc1 (configuration not stated),i,i,i,i,i,i,nt,nt,nt,
CCOc1ccc(C=Nc2cccc3ncccc23)cc1,i,149,i,i,i,i,148,i,i,
O=C(CN1CCNCC1)Nc1ccc(Oc2ccccc2)cc1,i,141,i,i,i,i,139,i,i,
CCNc1nc(=S)nc(NCc2ccccc2)[nH]1,i,i,i,i,i,i,nt,nt,nt,
O=c1oc2ccccc2cc1-c1nc(-c2cccs2)cs1,i,158.7,nt,i,i,i,i,i,i,
C[n+]1c2n(c3ccccc31)N=C(c1ccc(Br)cc1)CS2,i,136,i,i,i,i,i,i,i,
Cc1cc(C(=O)COc2cccnc2[N+](=O)[O-])c(C)n1Cc1ccco1,i,i,i,i,i,i,nt,nt,nt,
C(=N\Nc1ncnc2sc3c(c12)CCC3)/c1cccs1,i,152,i,i,i,i,142,i,i,
O=C(/C=C/c1cccs1)c1cc(Cl)ccc1O,i,i,i,i,i,i,nt,nt,nt,
Cc1ccc(Nc2nc(-c3sc(NC(=O)c4cccc(Cl)c4)nc3C)cs2)cc1,i,156,i,i,i,i,i,i,i,
COC(=O)c1cnn(-c2nc3c(C)cccc3s2)c1C,i,140.5,i,i,i,i,134.3,i,i,
COc1ccc(/C=N/Nc2cc(OC)ncn2)cc1,152,i,203,51,6.8,i,nt,nt,nt,STAT3 inh-2=i;NFkB inh STAT3ct=i;STAT1 inh 2=i;STAT1 activ conf=228;NFkB act STAT1ct=i;STAT3 act STAT1c=i
O=C(N/C=C/n1cnc2cc(C(F)(F)F)ccc21)c1ccccc1F,i,i,i,i,i,i,nt,nt,nt,
CC(=O)Nc1ccc(S(=O)(=O)Nc2cccc(-c3csc(C)n3)c2)cc1,i,i,i,i,nt,i,nt,nt,nt,
O=C(CCCn1cnc([N+](=O)[O-])n1)Nc1cccc2ccccc12,i,138.4,i,i,i,i,i,i,i,
N#C/C(=C\c1ccc(N2CCOCC2)o1)c1nc2ccccc2[nH]1,160,i,156,66,i,i,nt,nt,nt,STAT3 inh-2=i;NFkB inh STAT3ct=i;STAT1 inh 2=i;STAT1 activ conf=255;NFkB act STAT1ct=i;STAT3 act STAT1c=i
SMILES,STAT1 act-1,STAT3 act-1,APP 5'UTR act,STAT3 inh-1,NF-kB expr up,STAT1 inh,STAT3 act-2,NFkB act 2,STAT1 act-2,others
CC(=O)n1c2c(c3ccccc31)OC(N)=C(C#N)C2c1cccc(Cl)c1Cl (configuration not stated),i,141.0,i,i,i,i,141.2,i,i,
CNc1nc(-c2c[nH]c3ccccc23)cs1,i,161,i,i,i,i,152,i,i,
COC(=O)c1ccc(CC(=O)c2nc3ccccc3s2)cc1,i,i,i,i,i,i,nt,nt,nt,
CC1=NOC(=O)/C1=C\c1ccc(-c2cccc(Cl)c2)o1,i,137,i,i,i,i,i,i,i,
COc1ccccc1Cn1c(/C=C/c2ccccc2)nc2ccccc21,i,i,i,i,i,i,nt,nt,nt,
CCOC(=O)/C(C#N)=C\c1cc(C)n(-c2ccccc2)c1C,165,i,136,45,i,i,nt,nt,nt,STAT3 inh-2=i;NFkB inh STAT3ct=i;STAT1 inh 2=i;STAT1 activ conf=238;NFkB act STAT1ct=i;STAT3 act STAT1c=115
O=C(Nc1nc2c(s1)COc1ccccc1-2)c1cccs1,i,138.8,i,i,i,i,i,153.8,135.9,
Cc1cc(C)nc(N/N=C/c2ccc3c(c2)OCCO3)n1,i,i,i,i,i,i,nt,nt,nt,
O=C(Nc1ccccc1OC(=O)c1ccc(Cl)cc1)c1ccc(Cl)cc1,i,136,i,i,i,i,141,i,i,
O=C(Nc1ccc(OC(F)(F)F)cc1)c1ccc2nccnc2c1,i,i,i,i,i,i,nt,nt,nt,
CSCC[C@H](NC(=O)OC(C)(C)C)c1nnc(SCc2cccc(F)c2)o1,i,142,i,i,i,i,i,i,i,
Cc1cc(C(=O)NC(C)Cc2ccccc2)cc(C)c1[N+](=O)[O-] (configuration not stated),i,i,i,i,i,i,nt,nt,nt,
Cc1ccc(C)c(N=Nc2nc3ccccc3n2C)c1,i,175.5,161.2,i,3.94,i,223.1,153.8,237.1,
